Reference: ChEMBL document CHEMBL3400112, “Design, syntheses, and pharmacological characterization of 17-cyclopropylmethyl-3,14β-dihydroxy-4,5α-epoxy-6α-(isoquinoline-3'-carboxamido)morphinan analogues as opioid receptor ligands” (Bioorg Med Chem, 2015)
Activity calls are given as the source filed them. No cut-off for these calls is given here.

How the values were obtained:
[1] = target: T1, Kappa-type opioid receptor (Mus musculus, UniProt P33534); assay: Displacement of [3H]diprenorphine from mouse KOR expressed in CHO cells after […]; type: cell-based
T1 sequence (P33534 whole entry): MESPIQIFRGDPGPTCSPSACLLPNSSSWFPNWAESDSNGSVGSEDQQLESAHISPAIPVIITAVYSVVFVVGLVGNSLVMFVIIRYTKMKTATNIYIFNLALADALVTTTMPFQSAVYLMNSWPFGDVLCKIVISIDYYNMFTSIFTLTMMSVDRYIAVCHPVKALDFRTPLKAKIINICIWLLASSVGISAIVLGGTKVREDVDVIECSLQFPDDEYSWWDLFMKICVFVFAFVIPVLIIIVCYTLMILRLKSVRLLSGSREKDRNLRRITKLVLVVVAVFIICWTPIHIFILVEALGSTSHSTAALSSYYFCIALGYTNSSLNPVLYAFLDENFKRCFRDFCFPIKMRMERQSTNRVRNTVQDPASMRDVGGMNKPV

[2] = tested on: Mus musculus; assay: Reversal of morphine-induced antinociceptive activity in Swiss-Webster mouse at 1 mg/kg, sc administered 5 mins prior to morphine challenge measured after 20 mins by warm water tail-flick test relative to control; type: functional
[3] = target: T2, Delta-type opioid receptor (Mus musculus, UniProt P32300); assay: Displacement of [3H]naltrindole from mouse DOR expressed in CHO cells after […]; type: cell-based
T2 sequence (P32300 whole entry): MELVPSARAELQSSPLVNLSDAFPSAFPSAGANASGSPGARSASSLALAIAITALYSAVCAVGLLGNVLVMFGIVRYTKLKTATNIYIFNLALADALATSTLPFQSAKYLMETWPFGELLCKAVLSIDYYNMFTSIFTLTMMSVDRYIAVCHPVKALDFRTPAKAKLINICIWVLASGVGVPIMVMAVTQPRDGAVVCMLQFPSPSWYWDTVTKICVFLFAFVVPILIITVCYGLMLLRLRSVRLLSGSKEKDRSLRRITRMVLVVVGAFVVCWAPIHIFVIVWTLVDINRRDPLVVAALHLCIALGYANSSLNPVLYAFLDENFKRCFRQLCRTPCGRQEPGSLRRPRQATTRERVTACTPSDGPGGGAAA

[4] = target: T3, Mu-type opioid receptor (Mus musculus, UniProt P42866); assay: Stimulation of mouse MOR expressed in CHO cells after […] by [35S]GTPgammaS binding assay; type: functional, cell-based
T3 sequence (P42866 whole entry): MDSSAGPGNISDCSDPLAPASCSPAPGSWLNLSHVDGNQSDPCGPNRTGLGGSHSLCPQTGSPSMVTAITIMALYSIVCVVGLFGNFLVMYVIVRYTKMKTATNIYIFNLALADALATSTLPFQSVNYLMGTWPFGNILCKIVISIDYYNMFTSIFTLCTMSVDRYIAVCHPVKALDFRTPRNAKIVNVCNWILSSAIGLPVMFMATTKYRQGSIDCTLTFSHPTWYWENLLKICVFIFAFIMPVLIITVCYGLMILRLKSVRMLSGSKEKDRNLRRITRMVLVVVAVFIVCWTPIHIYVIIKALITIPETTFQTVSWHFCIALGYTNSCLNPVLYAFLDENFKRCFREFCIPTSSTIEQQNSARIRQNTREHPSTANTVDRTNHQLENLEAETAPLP

[5] = species on record: Mus musculus; assay: Selectivity ratio of Ki for mouse KOR to Ki for mouse MOR
[6] = target: Mu-type opioid receptor (Mus musculus) (UniProt P42866); assay: Stimulation of mouse MOR expressed in CHO cells after […] by [35S]GTPgammaS binding assay relative to DAMGO; type: functional, cell-based
Chain of Mu-type opioid receptor (Mus musculus) (P42866 whole entry): as above

[7] = target: T3, Mu-type opioid receptor; assay: Displacement of [3H]naloxane from mouse MOR expressed in CHO cells after […]; type: cell-based
[8] = species on record: Mus musculus; assay: Selectivity ratio of Ki for mouse DOR to Ki for mouse MOR
[9] = tested on: Mus musculus; assay: Reversal of morphine-induced antinociceptive activity in sc dosed Swiss-Webster mouse administered 5 mins prior to morphine challenge measured after 20 mins by warm water tail-flick test relative to control; type: functional
[10] = target: Kappa-type opioid receptor (Mus musculus) (UniProt P33534); assay: Agonist activity at mouse KOR expressed in CHO cells after […] by [35S]GTPgammaS binding assay relative to (+/-)-trans-U50488; type: functional, cell-based
Chain of Kappa-type opioid receptor (Mus musculus) (P33534 whole entry): as the sequence (P33534 whole entry) above

[11] = target: T2, Delta-type opioid receptor; assay: Agonist activity at mouse DOR expressed in CHO cells after […] by [35S]GTPgammaS binding assay; type: functional, cell-based
[12] = target: T1, Kappa-type opioid receptor; assay: Agonist activity at mouse KOR expressed in CHO cells after […] by [35S]GTPgammaS binding assay; type: functional, cell-based
[13] = target: Delta-type opioid receptor (Mus musculus) (UniProt P32300); assay: Agonist activity at mouse DOR expressed in CHO cells after […] by [35S]GTPgammaS binding assay relative to SNC80; type: functional, cell-based
Chain of Delta-type opioid receptor (Mus musculus) (P32300 whole entry): as the sequence (P32300 whole entry) above

[14] = tested on: Mus musculus; assay: Induction of escape jumps in Swiss-Webster mouse at 30 mg/kg, sc measured after 3 mins up to 20 mins; type: organism-based; design: dose 30 mg/kg, route subcutaneous; conditions: in vivo
Procedure, shortened: (§1)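 After 72 h and 30 min habituation in an observation chamber, withdrawal was precipitated by s.c. test agent. Escape jumps and wet-dog shakes counted over 20 min, starting within 3 min of dosing; at least six mice per dose.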

[15] = target: T4, Mu-type opioid receptor (Homo sapiens, UniProt P35372); assay: Antagonist activity at human MOR expressed in CHO cells assessed as inhibition of DAMGO-induced increase in intracellular Ca2+ level incubated for 15 mins prior to DAMGO addition by microplate reader analysis; type: functional, cell-based
T4 sequence (P35372 whole entry): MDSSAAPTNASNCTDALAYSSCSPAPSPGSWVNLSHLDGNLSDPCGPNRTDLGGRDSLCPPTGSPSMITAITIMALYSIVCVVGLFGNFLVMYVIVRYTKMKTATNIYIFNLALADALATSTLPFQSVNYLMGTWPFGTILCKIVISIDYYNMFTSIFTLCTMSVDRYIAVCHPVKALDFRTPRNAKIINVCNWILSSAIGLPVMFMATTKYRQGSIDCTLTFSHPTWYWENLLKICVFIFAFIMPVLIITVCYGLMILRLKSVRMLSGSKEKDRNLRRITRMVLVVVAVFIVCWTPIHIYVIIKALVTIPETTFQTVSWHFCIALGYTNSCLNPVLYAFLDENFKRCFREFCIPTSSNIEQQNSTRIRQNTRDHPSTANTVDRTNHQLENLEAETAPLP

[16] = target: Delta-type opioid receptor (Mus musculus) (UniProt P32300); assay: Agonist activity at mouse DOR expressed in CHO cells after […] by [35S]GTPgammaS binding assay relative to naltrexone; type: functional, cell-based
[17] = tested on: Mus musculus; assay: Reversal of morphine-induced antinociceptive activity in Swiss-Webster mouse assessed as escape jumps at 30 to 100 mg/kg, sc measured after 3 mins up to 20 mins; type: functional, organism-based; procedure, shortened: as §1
[18] = species on record: Mus musculus; assay: Selectivity ratio of EC50 for mouse DOR to EC50 for mouse MOR
[19] = target: T4, Mu-type opioid receptor; assay: Agonist activity at human MOR expressed in CHO cells assessed as increase in intracellular Ca2+ level after 30 mins by microplate reader analysis; type: functional, cell-based
Procedure, shortened: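 Gαqi5-transfected hMOR-CHO cells (DMEM/F12, 10% FBS, hygromycin B, 37 °C/5% CO2), plated 4 h post-transfection, grown 24 h, loaded 30 min with Fluo-4 AM plus probenecid in HBSS:HEPES. Test agent at varying concentrations in triplicate added after 15 s of reading. Fluorescence 494/516 nm over 120 s; at least three independent experiments.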

[20] = tested on: Mus musculus; assay: Induction of wet-dog shakes in Swiss-Webster mouse at 30 mg/kg, sc measured after 3 mins up to 20 mins; type: organism-based; design: dose 30 mg/kg, route subcutaneous; conditions: in vivo; procedure, shortened: as §1
[21] = tested on: Mus musculus; assay: Reversal of morphine-induced antinociceptive activity in Swiss-Webster mouse assessed as wet-dog shakes at 30 to 100 mg/kg, sc measured after 3 mins up to 20 mins; type: functional, organism-based; procedure, shortened: as §1
[22] = species on record: Mus musculus; assay: Selectivity ratio of EC50 for mouse KOR to EC50 for mouse MOR
[23] = tested on: Mus musculus; assay: Antinociceptive activity in Swiss-Webster mouse at 10 mg/kg, sc after 20 mins by warm water tail-flick test relative to control; type: functional; conditions: route subcutaneous
[24] = target: T1, Kappa-type opioid receptor; assay: Partial agonist activity at mouse KOR expressed in CHO cells after […] by [35S]GTPgammaS binding assay; type: functional, cell-based
[25] = tested on: Mus musculus; assay: Antinociceptive activity in sc dosed Swiss-Webster mouse after 20 mins by warm water tail-flick test relative to control; type: functional

Structure (SMILES) | Ki [1] [µM] | Ki [3] [µM] | EC50 [4] [µM] | Ratio Ki [5] | Emax [6] [%] | Ki [7] [µM] | Ratio Ki [8] | further results
O=C(N[C@H]1CC[C@@]2(O)[C@H]3Cc4ccc(O)c5c4[C@@]2(CCN3CC2CC2)[C@H]1O5)c1cc2ccc([N+](=O)[O-])cc2cn1 | 0.016 | 0.0553 | 0.0427 | 16 | 13.4 | 0.0036 | 4.5 | Activity [2]: inactive
O=C(Cc1cc2ccccc2cn1)N[C@H]1CC[C@@]2(O)[C@H]3Cc4ccc(O)c5c4[C@@]2(CCN3CC2CC2)[C@H]1O5 | – | – | – | 10 | – | – | 0.9 | –
O=C(N[C@H]1CC[C@@]2(O)[C@H]3Cc4ccc(O)c5c4[C@@]2(CCN3CC2CC2)[C@H]1O5)c1cc2ccccc2cn1 | – | – | – | – | – | – | – | AD50 [9]: 0.45 mg/kg; Emax [10]: 13.1%; EC50 [11]: 0.0986 µM; EC50 [12]: 0.0109 µM; Emax [13]: 53.5%
CN(C)c1ccc2c(c1)CN(C)C(C(=O)N[C@H]1CC[C@@]3(O)[C@H]4Cc5ccc(O)c6c5[C@@]3(CCN4CC3CC3)[C@H]1O6)C2 (some centres not stated) | 0.00491 | 0.0045 | 0.0114 | 2.5 | 26.2 | 0.00179 | 2.7 | –
CN(C)c1ccc2cc(C(=O)N[C@H]3CC[C@@]4(O)[C@H]5Cc6ccc(O)c7c6[C@@]4(CCN5CC4CC4)[C@H]3O7)ncc2c1 | 0.088 | 0.0686 | 0.0047 | 16 | 6.32 | 0.0044 | 20 | Activity [2]: inactive
O=C(N[C@H]1CC[C@@]2(O)[C@H]3Cc4ccc(O)c5c4[C@@]2(CCN3CC2CC2)[C@H]1O5)c1cc2cc([N+](=O)[O-])ccc2cn1 | 0.0279 | 0.0947 | 0.0315 | 16 | 12.5 | 0.0057 | 4.9 | Activity [14]: Non-toxic; IC50 [15]: 2.73 µM; inhibition [15]: Dose-dependent effect; MPE ([2]; route subcutaneous): 8.9%; Ratio [16]: 10; Activity [17]: inactive; Ratio EC50 [18]: 3.4; Activity [19]: inactive; AD50 [9]: 0.92 mg/kg; Emax [10]: 21.1%; Activity [20]: Non-toxic; Activity [21]: inactive; EC50 [11]: 0.108 µM; Ratio EC50 [22]: 2; EC50 [12]: 0.0626 µM; Emax [13]: 67.7%
O=C(N[C@H]1CC[C@@]2(O)[C@H]3Cc4ccc(O)c5c4[C@@]2(CCN3CC2CC2)[C@H]1O5)c1ncc2ccccc2n1 | – | – | – | 71 | – | – | 4.6 | –
O=C(CCc1cc2ccccc2cn1)N[C@H]1CC[C@@]2(O)[C@H]3Cc4ccc(O)c5c4[C@@]2(CCN3CC2CC2)[C@H]1O5 | – | – | – | 12 | – | – | 2.4 | –
O=C(CNC(=O)c1cc2ccccc2cn1)N[C@H]1CC[C@@]2(O)[C@H]3Cc4ccc(O)c5c4[C@@]2(CCN3CC2CC2)[C@H]1O5 | – | – | – | 3.4 | – | – | 0.2 | –
CN1Cc2ccccc2C[C@H]1C(=O)N[C@H]1CC[C@@]2(O)[C@H]3Cc4ccc(O)c5c4[C@@]2(CCN3CC2CC2)[C@H]1O5 | – | – | – | 3.2 | – | – | 2.3 | –
O=C(N[C@H]1CC[C@@]2(O)[C@H]3Cc4ccc(O)c5c4[C@@]2(CCN3CC2CC2)[C@H]1O5)c1nc(Cl)c2ccccc2c1O | – | – | – | 24 | – | – | 25 | –
N#Cc1nc(C(=O)N[C@H]2CC[C@@]3(O)[C@H]4Cc5ccc(O)c6c5[C@@]3(CCN4CC3CC3)[C@H]2O6)cc2ccccc12 | – | – | – | 131 | – | – | 10 | MPE [23]: 56.9%
Cc1nc(C(=O)N[C@H]2CC[C@@]3(O)[C@H]4Cc5ccc(O)c6c5[C@@]3(CCN4CC3CC3)[C@H]2O6)cc2ccccc12 | – | – | – | – | – | – | – | MPE [23]: <20%
O=C(N[C@H]1CC[C@@]2(O)[C@H]3Cc4ccc(O)c5c4[C@@]2(CCN3CC2CC2)[C@H]1O5)c1ncc2ccccc2c1O | – | – | – | – | – | – | – | MPE [23]: <20%
COc1c(C(=O)N[C@H]2CC[C@@]3(O)[C@H]4Cc5ccc(O)c6c5[C@@]3(CCN4CC3CC3)[C@H]2O6)nc(Cl)c2ccccc12 | – | – | – | – | – | – | – | IC50 [15]: 0.0237 µM; inhibition [15]: Dose-dependent effect; Activity [19]: inactive; EC50 [24]: 0.0264 µM; ED50 [25]: 0.73 mg/kg; EC50 [11]: 0.0326 µM; Emax [13]: 54.8%
COc1cc2cnc(C(=O)N[C@H]3CC[C@@]4(O)[C@H]5Cc6ccc(O)c7c6[C@@]4(CCN5CC4CC4)[C@H]3O7)cc2cc1OC | 0.061 | 0.0692 | 0.0852 | 5.2 | 14 | 0.0134 | 4.6 | –
